Source: PubChem (several laboratories)
ROMK primary = modulators of human ROMK potassium channel; 130,000 tested, 2% active; P48048; B-score at 10 µM; Tet-inducible ROMK, thallium flux fluorescence; actives lie on both sides;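 active = signal ratio slope over the read window, or its plate-corrected B-score, at least 3 SD from the plate mean, either direction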;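 also: B-score of the F/F0 ratio slope over 7 to 12 s after thallium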
Mdm2 ligase inh = blocks human Mdm2 ubiquitin ligase activity. 210,000 tested, 0.11% active. Q00987. signal enhancement, % at 5 µM. AID 1230. cell-based MDM2 ubiquitination luciferase reporter, 2 h; 0 = plate control, 100 = twice control, blank-subtracted;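 active = signal enhancement of 30% or more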;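 also: luminescence tracks abundance of the self-degrading MDM2-luciferase fusion protein; higher signal means inhibition of MDM2 E3 ligase activity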
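test system = mammalian cells stably expressing self-ubiquitinating, self-degrading MDM2 E3–luciferase fusion | quantity = 2000 cells/well | incubation = cell settling 4 h, compound treatment 2 h, both 37 °C | signal = luminescence with SteadyLite reagent, 15 min at room temperature | evaluation = % enhancement relative to plate controls after blank subtraction | benchmarks = plate controls and plate blanks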
PKD1 inh = blocks activity of human protein kinase D1. Q15139. PKD1 kinase fluorescence polarization assay. inhibition, % (no concentration beside the values). 200,000 tested, 0.056% active; in the data active = inhibition above about 50%
Cl transport mod = modulators of human KCC2 chloride dependent transport; Q9H2X9; KCC2 cells, thallium flux FluoZin-2 fluorescence; B-score of Tl+ flux slope (higher = more flux/activation; lower = inhibition) at 10 µM; 190,000 tested, 2.2% active;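 active = thallium flux slope and its plate-corrected score both differing from the plate sample mean at a set confidence after two filtering rounds, in either direction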;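 also: slope of fluorescence scaled to starting intensity during 10 to 20 s after thallium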
Target sequence (Q9H2X9 whole entry, looked up): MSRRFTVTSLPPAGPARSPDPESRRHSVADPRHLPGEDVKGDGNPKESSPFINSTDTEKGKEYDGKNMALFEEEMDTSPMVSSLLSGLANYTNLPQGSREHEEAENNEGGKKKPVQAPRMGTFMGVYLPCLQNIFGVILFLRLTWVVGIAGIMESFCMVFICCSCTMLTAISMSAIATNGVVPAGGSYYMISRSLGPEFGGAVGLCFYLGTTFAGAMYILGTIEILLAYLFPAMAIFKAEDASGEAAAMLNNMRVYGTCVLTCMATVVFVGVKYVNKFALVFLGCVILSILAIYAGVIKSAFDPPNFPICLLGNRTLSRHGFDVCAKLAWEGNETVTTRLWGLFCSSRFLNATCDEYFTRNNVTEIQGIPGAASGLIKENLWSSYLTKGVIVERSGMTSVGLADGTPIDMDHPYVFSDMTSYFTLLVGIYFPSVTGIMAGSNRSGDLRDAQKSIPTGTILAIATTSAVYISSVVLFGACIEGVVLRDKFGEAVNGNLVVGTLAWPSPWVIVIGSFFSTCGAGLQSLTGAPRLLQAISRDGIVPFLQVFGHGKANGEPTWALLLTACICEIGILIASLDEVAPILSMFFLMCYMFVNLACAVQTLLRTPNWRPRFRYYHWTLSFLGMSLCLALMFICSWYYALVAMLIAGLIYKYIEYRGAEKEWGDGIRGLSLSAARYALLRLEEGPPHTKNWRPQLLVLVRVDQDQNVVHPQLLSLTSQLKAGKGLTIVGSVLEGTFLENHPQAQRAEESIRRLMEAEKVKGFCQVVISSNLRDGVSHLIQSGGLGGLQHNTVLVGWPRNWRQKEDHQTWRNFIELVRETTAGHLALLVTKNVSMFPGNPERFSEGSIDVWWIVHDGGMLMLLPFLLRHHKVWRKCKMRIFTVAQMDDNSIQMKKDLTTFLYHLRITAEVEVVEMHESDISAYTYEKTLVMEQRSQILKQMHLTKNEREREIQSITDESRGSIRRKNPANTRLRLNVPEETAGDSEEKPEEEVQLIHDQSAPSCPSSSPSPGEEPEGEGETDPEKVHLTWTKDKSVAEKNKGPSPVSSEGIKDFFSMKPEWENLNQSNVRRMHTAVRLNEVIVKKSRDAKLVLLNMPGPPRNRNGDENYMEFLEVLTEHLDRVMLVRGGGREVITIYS
m-calpain inh = calpain II (pig) inhibition | purified calpain II, fluorogenic peptide substrate, 30 min | inhibition, % at 16 µM | 220,000 tested, 0.37% active;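 active = inhibition above about 50%, limit read from the data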
Arbovirus anti = antivirals against arbovirus infection; arbovirus infection cell-based antiviral screen; inhibition, % at 10 µM; 200,000 tested, 0.37% active; AID 1251; in the data active = inhibition above about 30%
KCC2 secondary = KCC2 (human) modulation, secondary assay. shares compounds with Cl transport mod. HEK293-KCC2, thallium flux, FluoZin2 fluorescence; active compounds read high. normalised thallium flux (F/F0 slope) at 10 µM. 3,700 tested, 15% active;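 active = thallium flux slope above the same plate's solvent-only control mean plus 3 SD; inconclusive = the two replicate wells disagree; inactive = no significant difference from solvent-only control wells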
KCC2 bumet counter = bumetanide-insensitive thallium flux in KCC2 cells with ouabain, counter-screen; shares compounds with Cl transport mod; HEK293-KCC2 + bumetanide/ouabain, thallium flux FluoZin2; active compounds read high; normalized thallium flux at 10 µM; 3,700 tested, 49% active;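 active = thallium entry rate above the same plate's blocked-transporter control wells by more than 3 SD; inconclusive = the two repeat wells disagree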;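 also: raw slope of fluorescence over initial fluorescence between 10 and 20 s after thallium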
KCC2 sec2 = KCC2 (human) modulation, second secondary assay; shares compounds with Cl transport mod; HEK293-KCC2, thallium flux FluoZin2 fluorescence; actives lie on both sides; F/F0 rise rate, 10–20 s post-thallium; normalized thallium flux at 10 µM; 3,700 tested, 23% active; AID 1715;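 active = thallium flux slope more than 3 SD above or below the plate's solvent-only control mean, mostly below; inconclusive = the two repeat wells disagreed; inactive = no significant shift from solvent-only controls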;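 also: raw slope with 0.1% DMSO as baseline and bumetanide as block control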
HEK counter1 = parental HEK flux effect, counter-screen. shares compounds with Cl transport mod. 3,700 tested, 46% active. thallium flux rate (normalised fluorescence) at 10 µM. HEK293 parental cells, thallium flux FluoZin2, ouabain; baseline-ratio fluorescence slope, 10–20 s after thallium. AID 1716;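 active = thallium flux rate significantly above the same plate's solvent-only control wells, beyond their mean plus 3 SD; inconclusive = the two replicate wells gave conflicting results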
KCC2 retest ouab = confirmation of human KCC2 modulators with ouabain. raw Tl+ flux slope (below DMSO = inhibition, above = activation) at 10 µM. HEK293-KCC2, thallium flux FluoZin2 fluorescence; bidirectional: low = inhibitor, high = activator. shares compounds with Cl transport mod. AID 1717. 3,700 tested, 48% active;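 active = thallium flux slope beyond 3 SD from same-plate DMSO control mean in most replicates, usually higher, sometimes lower; inconclusive = repeat tests gave conflicting results; inactive = no significant difference from controls in most replicates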;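 also: slope of initial-normalized fluorescence between seconds 10 and 20 after thallium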
HEK counter2 = acts in parental HEK cells, second KCC2 counter-screen. thallium flux slope at 10 µM. 3,700 tested, 33% active. shares compounds with Cl transport mod. AID 1718. HEK293 parental, thallium flux FluoZin-2 fluorescence slope;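 active = thallium flux slope above the same plate's solvent-control mean plus 3 SD in both duplicate wells; inconclusive = duplicate wells that disagreed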;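 also: run without ouabain in cells lacking the KCC2 cotransporter; slope of fluorescence scaled to its starting value between 10 and 20 s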
An asterisk follows results filed as active; ? = inconclusive; . = no result given. Hits are enriched below; roughly 3.7% of the tested compounds scored in any of these assays.

SMILES	ROMK primary	Mdm2 ligase inh	PKD1 inh	Cl transport mod	m-calpain inh	Arbovirus anti	KCC2 secondary	KCC2 bumet counter	KCC2 sec2	HEK counter1	KCC2 retest ouab	HEK counter2
Cc1[nH]nc2c1C(c1cc(Br)cs1)C(C#N)=C(N)O2 (stereo unspecified)	-1.83	10.8	-2.1	-0.0168	28.4	-17.0	.	.	.	.	.	.
Cc1ccc(N/N=C/c2c(C)c(C#N)c(=O)n(C)c2O)cc1C	2.1	-8.8	-13.4	-3.95*	-4.0	-26.4	0.0103	0.00645	0.0353	?	0.0191	0.0107
N#Cc1ccccc1NC(=O)CSc1nccn1CCc1ccccc1	.	-60.5	-2.3	-3.95*	30.6	-2.5	0.00682	0.005	0.0247*	0.00728	0.0144*	0.01
N#CCCN(Cc1cccnc1)C(=O)c1ccc(S(=O)(=O)N2CCOCC2)cc1	-0.852	-2.9	3.6	.	21.9	-2.1	.	.	.	.	.	.
Cc1cc(=O)[nH]c(SCC(=O)Nc2nnc(SCc3ccccc3)s2)n1	0.926	10.2	7.6	-4.79*	-12.7	18.2	0.00513	0.00464	0.0248*	0.00481*	0.0146*	0.00829*
O=C(CN(CCc1ccccc1)C(=O)c1csnn1)NC1CCCC1	-0.252	-4.5	-6.8	-0.137	-17.4	4.8	.	.	.	.	.	.
CCOC(=O)c1cc2c(=O)[nH]ccc2nc1C	.	-10.7	2.4	12.7*	.	1.4	0.0106	?	0.0292	0.00738	0.0329	0.0103
CCO[C@H]1OC(C(=O)N2CCCCCCC2)=C[C@@H](c2coc3ccccc3c2=O)[C@@H]1CCCO	.	.	-3.1	0.314	0.2	-1.9	.	.	.	.	.	.
CS(=O)(=O)N(CC(=O)N1CCOCC1)c1ccc2c(c1)OCO2	.	3.8	-3.2	1.6	-19.4	-3.6	.	.	.	.	.	.
O=C(/C=C/c1ccccc1)NC(=S)N1CCSCC1	-0.485	-10.8	8.1	9.69*	-3.1	-0.6	0.0223*	0.0257*	?	0.0181*	0.0251*	0.0204*
O=C(O)/C(=C\c1cccc(F)c1)c1ccc(S(=O)(=O)N2CCCCC2)s1	.	-12.5	-3.5	-5.6*	-8.7	2.6	0.00826	0.00637	0.0321	0.00724	0.0138*	0.0108
C=CCN=c1scc(-c2ccco2)n1/N=C/c1ccc(O)c(O)c1O	.	-18.5	.	-0.0818	-13.3	.	.	.	.	.	.	.
Cc1cc(C)n(-c2nc(SCC(=O)Nc3nccs3)c3c4c(sc3n2)COC(C)(C)C4)n1	.	-0.1	7.3	4.37*	0.8	-7.1	0.0096	0.0215*	0.0318	0.0186*	0.0262*	0.0132*
O=C(N/N=C/C1CC=CCC1)c1ccc(O)cc1O (stereo unspecified)	0.0279	0.9	-3.6	0.185	12.8	-4.7	.	.	.	.	.	.
Cc1nn(-c2ccccc2)c(N2CCCC2)c1/C=N/NC(=O)c1cc(-c2cccnc2)nc2ccccc12	.	-10.4	-8.7	-0.00186	-135.7	19.1	.	.	.	.	.	.
Cc1nc(NCc2cccnc2)c2c3c(sc2n1)CC(C)CC3 (stereo unspecified)	0.371	-4.6	-2.7	59.5*	-22.3	-15.9	0.0364*	0.158*	0.0383*	0.0968*	0.0865*	0.0345*
O=c1c2cccnc2[nH]c(=S)n1CCC1=CCCCC1	.	6.3	4.3	67.9*	8.1	2.6	0.0413*	0.16*	0.0507*	0.0745*	0.0853*	0.0471*
CCCCCn1c(=S)[nH]c2ncccc2c1=O	.	-5.5	2.8	56.6*	-42.3	0.4	0.0379*	0.12*	0.0465*	?	0.0938*	0.036*
Cc1[nH]c2ccc3c(ncn3CCC#N)c2c1C	1.23	-19.6	4.7	1.68	-22.4	-5.7	.	.	.	.	.	.
COc1cc(-c2nnc(CSc3nnc(Nc4ccc(C(C)C)cc4)s3)o2)cc(OC)c1OC	.	-3.1	8.5	-4.04*	-40.4	11.4	0.00669	0.00492	0.025*	0.00775	0.0162*	0.0105
Clc1cccc(CSc2nnc(-c3ccccn3)n2Cc2ccco2)c1	-0.732	18.7	10.7	.	21.1	16.4	.	.	.	.	.	.
N#Cc1c(NC(=O)CSc2nc(N)cc(=O)[nH]2)sc2c1CCCCCC2	.	-14.7	5.8	.	-53.7	1.9	0.00617	0.00491	0.0268*	0.00745	?	0.00982
Cn1c(Cn2c3ccccc3c3ccccc32)n[nH]c1=S	.	-6.2	.	.	-10.6	.	.	.	.	.	.	.
O=C(NNC(=O)c1cc2ccccc2o1)c1ccc(Cl)cc1	.	-5.8	.	8.65*	-13.2	.	0.01	0.0241*	0.033	0.0113*	?	0.0117*
Cc1ccc(C(=O)COc2nc(C)nc3ccccc23)cc1	0.768	-13.7	2.4	-0.666	39.6	15.4	.	.	.	.	.	.
SMILES	ROMK primary	Mdm2 ligase inh	PKD1 inh	Cl transport mod	m-calpain inh	Arbovirus anti	KCC2 secondary	KCC2 bumet counter	KCC2 sec2	HEK counter1	KCC2 retest ouab	HEK counter2
O=c1cc(-c2ccccc2Cl)oc2c([N+](=O)[O-])c(O)cc(O)c12	-0.791	.	10.4	-6.95*	-11.6	6.0	0.00622	?	0.0185*	0.00571*	0.0108*	?
O=C(NCc1ccccc1)c1cccc(COc2ccc3c(c2)CCC3)c1	.	-63.4	-5.2	-0.0768	32.3	17.9	.	.	.	.	.	.
COCCCNc1nc2nonc2nc1N1CCC(C(C)N2CCOCC2)CC1 (stereo unspecified)	1.01	-3.4	-5.7	0.684	-12.2	4.0	.	.	.	.	.	.
S=c1[nH]nc(CNc2cccc(Cl)c2)o1	0.8	-11.5	-8.2	-5.24*	8.0	-0.2	0.0069	?	0.0248*	0.00771	0.0143*	0.0102
Cc1cccc(-n2c(-c3csc4ccccc34)n[nH]c2=S)c1	.	-2.2	-14.4	17.1*	8.3	-1.6	0.0128*	0.0694*	0.034	0.0256*	0.0549*	?
CC1(C)CC2CC(C)(CN2C(=S)Nc2ccccc2)C1 (stereo unspecified)	.	-19.9	-5.6	0.447	5.2	3.3	.	.	.	.	.	.
Cc1[nH]n(-c2ccc([N+](=O)[O-])cc2)c(=O)c1C=NCC1CCCO1 (stereo unspecified)	0.201	1.0	-4.7	-1.38	-11.6	-15.6	.	.	.	.	.	.
COC(=O)c1ccccc1NC(=S)NC(=O)COc1ccccc1	.	-10.5	-9.7	.	45.7	12.9	.	.	.	.	.	.
Cc1ccc2nc(SC(C(=O)c3ccccc3)c3ccccc3)nc(C)c2c1 (stereo unspecified)	0.372	-7.9	-7.5	-0.00789	36.1	-5.8	.	.	.	.	.	.
